{"source": "PubChem BioAssay AID623983", "about": "(Vanderbilt High Throughput Screening Facility, 2012)", "target": "G protein-activated inward rectifier potassium channel 2 (Homo sapiens) + G protein-activated inward rectifier potassium channel 3 (Homo sapiens) (UniProt P48051+Q92806)", "sequence (P48051 whole entry, looked up)": "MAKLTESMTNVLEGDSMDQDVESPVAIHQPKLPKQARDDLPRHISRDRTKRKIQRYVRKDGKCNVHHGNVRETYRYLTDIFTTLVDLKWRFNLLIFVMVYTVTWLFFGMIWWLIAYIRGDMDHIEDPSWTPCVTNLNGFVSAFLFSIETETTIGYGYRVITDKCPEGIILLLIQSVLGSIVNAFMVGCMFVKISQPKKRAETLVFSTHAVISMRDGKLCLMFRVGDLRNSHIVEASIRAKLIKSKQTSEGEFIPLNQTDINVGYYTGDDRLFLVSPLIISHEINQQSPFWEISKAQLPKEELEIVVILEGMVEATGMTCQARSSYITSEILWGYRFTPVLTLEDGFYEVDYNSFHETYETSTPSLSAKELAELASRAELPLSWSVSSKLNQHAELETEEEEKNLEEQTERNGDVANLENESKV", "sequence (Q92806 whole entry, looked up)": "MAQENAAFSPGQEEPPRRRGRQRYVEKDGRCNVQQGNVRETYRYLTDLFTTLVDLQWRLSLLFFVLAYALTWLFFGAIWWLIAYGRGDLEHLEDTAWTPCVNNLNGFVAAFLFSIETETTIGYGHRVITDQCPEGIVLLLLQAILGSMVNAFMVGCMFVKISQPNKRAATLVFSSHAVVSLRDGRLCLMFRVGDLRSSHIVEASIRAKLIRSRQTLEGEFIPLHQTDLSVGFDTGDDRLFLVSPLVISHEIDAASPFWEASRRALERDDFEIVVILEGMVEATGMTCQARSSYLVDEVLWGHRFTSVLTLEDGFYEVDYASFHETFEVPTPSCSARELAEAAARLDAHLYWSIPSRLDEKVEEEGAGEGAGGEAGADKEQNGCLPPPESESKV", "assay": "activation of GIRK2/3-mediated thallium influx – cell-based, HEK-293 hGIRK2/3, thallium flux, FluoZin-2, concentration-response, dose response (AID 623983)", "details": "HEK-293 hGIRK2/3, thallium flux FluoZin-2 fluorescence; series mostly up to 30 µM", "summary_of_the_method": "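Repeats: Triplicate wells | System: HEK-293 cells stably expressing human GIRK2/3 channels | Detection: FluoZin-2 fluorescence thallium flux, sampled at 1 Hz | Timing: FluoZin-2 AM loading ~60 min room temperature, compound 4 min pre-thallium | Also added: Tl+ stimulus plus EC20 glutamate | Evaluation: Post-thallium fluorescence slope as % of MPD response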", "note": "Activity calls are given as the source filed them. How the calls were made is not given here."}
{"smiles": "Cc1cc(NC(=O)Nc2ccc(F)c(F)c2)n(-c2ccccc2)n1", "values": [{"measurement": "outcome", "value": "inactive"}]}
